Measurements reported in ChEMBL document CHEMBL1130279 (J Med Chem, 1997).

Legend:
[1] = target: T1, Sodium-dependent dopamine transporter (Rattus norvegicus, UniProt P23977); assay: Displacement of [3H]WIN-35428 from dopamine transporter in rat caudate putamen tissue; assay type: tissue-based
In short: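 Compounds were tested as oxalate salts unless noted; some were hydrochloride or fumarate. Values are mean ± SEM of three experiments, each run in triplicate.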

Rattus norvegicus = organism: Rattus norvegicus; assay: Compound was evaluated for its ability to inhibit uptake of [3H]-dopamine into rat caudate putamen tissue; assay type: functional
[2] = target: T1, Sodium-dependent dopamine transporter; assay: Compound was evaluated for its ability to displace [3H]WIN-35428 from dopamine transporter in rat caudate putamen tissue; assay type: tissue-based
[3] = Rattus norvegicus, Caudate-putamen

T1 sequence (P23977 whole entry): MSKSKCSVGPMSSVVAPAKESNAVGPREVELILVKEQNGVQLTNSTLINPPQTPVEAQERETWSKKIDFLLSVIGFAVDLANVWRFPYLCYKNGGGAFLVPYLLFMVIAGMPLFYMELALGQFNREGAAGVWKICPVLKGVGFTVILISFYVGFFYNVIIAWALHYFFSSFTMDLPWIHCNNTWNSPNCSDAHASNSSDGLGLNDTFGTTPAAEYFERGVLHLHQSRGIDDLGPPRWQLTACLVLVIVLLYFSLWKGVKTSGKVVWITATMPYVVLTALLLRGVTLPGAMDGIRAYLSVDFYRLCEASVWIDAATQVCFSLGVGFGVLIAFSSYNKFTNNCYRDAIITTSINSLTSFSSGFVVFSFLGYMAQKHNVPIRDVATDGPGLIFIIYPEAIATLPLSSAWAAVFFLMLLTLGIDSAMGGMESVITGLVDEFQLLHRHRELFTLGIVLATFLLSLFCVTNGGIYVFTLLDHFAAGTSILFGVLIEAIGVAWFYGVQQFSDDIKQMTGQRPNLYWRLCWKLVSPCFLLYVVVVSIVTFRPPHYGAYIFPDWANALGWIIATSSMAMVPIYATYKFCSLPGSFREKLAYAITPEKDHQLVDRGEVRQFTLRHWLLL

Row | SMILES | Ki [1] [nM] | also measured
1 | COC(=O)C[C@@H]1C2C[C@H](C)C(C[C@@H]1Cc1ccccc1)N2C (stereo partly specified) | 211 | 
2 | COC(=O)CC1C(Cc2ccccc2)CC2CCC1N2C (stereo unspecified) | 33 | IC50 (Rattus norvegicus): 161 nM
3 | COC(=O)[C@@H]1C2CC[C@H](C[C@@H]1c1ccccc1)N2C |  | IC50 [2]: 314 nM; IC50 (Rattus norvegicus; [3]): 373 nM
4 | COC(=O)C[C@H]1C2C[C@@H](Cc3ccccc3)C(C[C@@H]1Cc1ccccc1)N2C (stereo partly specified) | 7590 | 
5 | COC(=O)C[C@@H]1C2C[C@@H](Cc3ccccc3)C(C[C@@H]1Cc1ccccc1)N2C (stereo partly specified) | 3080 | 
6 | COC(=O)C[C@@H]1C2CCC(C[C@@H]1Cc1ccccc1)N2C (stereo partly specified) |  | IC50 (Rattus norvegicus; [3]): 94 nM
7 | COC(=O)CC1=C(Cc2ccccc2)CC2C(Cc3ccccc3)CC1N2C (stereo unspecified) | 4830 | 
8 | COC(=O)CC1C(Cc2ccccc2)CC2C(Cc3ccccc3)CC1N2C (stereo unspecified) | 3080 | 
9 | COC(=O)CC1C(Cc2ccccc2)CC2CCC1N2C (single isomer, unassigned; (+)) | 60 | IC50 (Rattus norvegicus): 208 nM
10 | CC[C@@H]1CC2[C@@H](CC(=O)OC)[C@@H](Cc3ccccc3)CC1N2C (stereo in doubt; 19c) | 307 | 
11 | CCCC[C@@H]1CC2[C@@H](CC(=O)OC)[C@@H](Cc3ccccc3)CC1N2C (stereo in doubt; 19e) | 8580 | 
12 | COC(=O)CC1C(Cc2ccccc2)CC2CCC1N2C (stereo in doubt; 20a) |  | IC50 (Rattus norvegicus): 457 nM
13 | CC[C@@H]1CC2[C@@H](CC(=O)OC)[C@@H](Cc3ccccc3)CC1N2C (stereo in doubt; 20c) | 1150 | 
14 | CCC[C@H]1CC2[C@@H](CC(=O)OC)[C@@H](Cc3ccccc3)CC1N2C (stereo in doubt; 20d) | 7240 | 
15 | CCCC[C@@H]1CC2[C@@H](CC(=O)OC)[C@@H](Cc3ccccc3)CC1N2C (stereo in doubt; 20e) | 19700 | 
16 | COC(=O)C[C@H]1C2C[C@@H](C)C(C[C@@H]1Cc1ccccc1)N2C (stereo in doubt; 21b) | 57 | IC50 (Rattus norvegicus): 107 nM
17 | CCC1CC2C(CC(=O)OC)C(Cc3ccccc3)CC1N2C (stereo in doubt; 21c) | 3110 | 
18 | CCCC1CC2C(CC(=O)OC)C(Cc3ccccc3)CC1N2C (stereo in doubt; 21d) | 5850 | 
19 | COC(=O)C[C@H]1C2C[C@@H](C)C(C[C@@H]1Cc1ccccc1)N2C (stereo in doubt; 22b) | 294 | IC50 (Rattus norvegicus): 532 nM
20 | CCC1CC2C(CC(=O)OC)C(Cc3ccccc3)CC1N2C (stereo in doubt; 22c) | 6210 | 
21 | CCCC1CC2C(CC(=O)OC)C(Cc3ccccc3)CC1N2C (stereo in doubt; 22d) | 57300 | 
